≈ marks a conversion by molar mass, not a printed value.
Assays:
[1] = Therapeutic index, ratio of IC50 for L929 cells to EC50 for reversing paclitaxel resistance in human MDA435/LCC6MDR cells; assay type: cell-based; settings: L929 cells (IC50) and MDA435/LCC6MDR cells (EC50)
[2] = Reversal of P-gp-mediated paclitaxel-resistance in human LCC6MDR cells after 5 days by MTS assay; assay type: cell-based; settings: 120 h
MDR = assay: Cytotoxicity against human MDA435/LCC6MDR cells expressing MDR after 72 hrs; assay type: functional, cell-based
Summary of the method: (§1)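 Cells seeded at 1 × 10⁴ per well in supplemented DMEM and given graded doses of dimer for 72 h at 37 °C, 5% CO₂. Survival measured and IC50 derived. N = 1–3 independent experiments, mean ± SEM.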

L929 = assay: Cytotoxicity against mouse L929 cells after 72 hrs; assay type: cell-based; settings: L929, 72 h; summary of the method: as §1
[3] = Cytotoxicity against human LCC-6 cells after 72 hrs; assay type: functional, cell-based; settings: LCC-6, 72 h; summary of the method: as §1
Homo sapiens [4] = species on record: Homo sapiens; assay: Inhibition of P-gp-mediated paclitaxel resistance in human LCC6MDR cells assessed as fold decrease in paclitaxel IC50 for cytotoxic activity at 0.5 uM after 5 days by MTS assay relative to parental cells; assay type: cell-based
Homo sapiens [5] = species on record: Homo sapiens; assay: Inhibition of P-gp-mediated paclitaxel resistance in human LCC6MDR cells assessed as fold decrease in paclitaxel IC50 for cytotoxic activity at 1 uM after 5 days by MTS assay relative to parental cells; assay type: cell-based
[6] = target: ATP-dependent translocase ABCB1 (Homo sapiens, UniProt P08183); assay: Inhibition of P-gp overexpressed in human MDA435/LCC6MDR cells assessed as accumulation of doxorubicin after 150 mins by fluorescence spectrophotometric analysis; assay type: cell-based; settings: 2.5 h
Summary of the method: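 1 × 10⁶ LCC6MDR or LCC6 cells incubated with 20 μM DOX and graded modulator for 150 min at 37 °C, with 0.4% DMSO as negative control. Cells washed and lysed in 0.75 M HCl, 0.2% Triton X-100 in isopropanol. DOX fluorescence read at ex 460/em 610 nm. N = 2–5.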

Chain of ATP-dependent translocase ABCB1 (P08183 whole entry): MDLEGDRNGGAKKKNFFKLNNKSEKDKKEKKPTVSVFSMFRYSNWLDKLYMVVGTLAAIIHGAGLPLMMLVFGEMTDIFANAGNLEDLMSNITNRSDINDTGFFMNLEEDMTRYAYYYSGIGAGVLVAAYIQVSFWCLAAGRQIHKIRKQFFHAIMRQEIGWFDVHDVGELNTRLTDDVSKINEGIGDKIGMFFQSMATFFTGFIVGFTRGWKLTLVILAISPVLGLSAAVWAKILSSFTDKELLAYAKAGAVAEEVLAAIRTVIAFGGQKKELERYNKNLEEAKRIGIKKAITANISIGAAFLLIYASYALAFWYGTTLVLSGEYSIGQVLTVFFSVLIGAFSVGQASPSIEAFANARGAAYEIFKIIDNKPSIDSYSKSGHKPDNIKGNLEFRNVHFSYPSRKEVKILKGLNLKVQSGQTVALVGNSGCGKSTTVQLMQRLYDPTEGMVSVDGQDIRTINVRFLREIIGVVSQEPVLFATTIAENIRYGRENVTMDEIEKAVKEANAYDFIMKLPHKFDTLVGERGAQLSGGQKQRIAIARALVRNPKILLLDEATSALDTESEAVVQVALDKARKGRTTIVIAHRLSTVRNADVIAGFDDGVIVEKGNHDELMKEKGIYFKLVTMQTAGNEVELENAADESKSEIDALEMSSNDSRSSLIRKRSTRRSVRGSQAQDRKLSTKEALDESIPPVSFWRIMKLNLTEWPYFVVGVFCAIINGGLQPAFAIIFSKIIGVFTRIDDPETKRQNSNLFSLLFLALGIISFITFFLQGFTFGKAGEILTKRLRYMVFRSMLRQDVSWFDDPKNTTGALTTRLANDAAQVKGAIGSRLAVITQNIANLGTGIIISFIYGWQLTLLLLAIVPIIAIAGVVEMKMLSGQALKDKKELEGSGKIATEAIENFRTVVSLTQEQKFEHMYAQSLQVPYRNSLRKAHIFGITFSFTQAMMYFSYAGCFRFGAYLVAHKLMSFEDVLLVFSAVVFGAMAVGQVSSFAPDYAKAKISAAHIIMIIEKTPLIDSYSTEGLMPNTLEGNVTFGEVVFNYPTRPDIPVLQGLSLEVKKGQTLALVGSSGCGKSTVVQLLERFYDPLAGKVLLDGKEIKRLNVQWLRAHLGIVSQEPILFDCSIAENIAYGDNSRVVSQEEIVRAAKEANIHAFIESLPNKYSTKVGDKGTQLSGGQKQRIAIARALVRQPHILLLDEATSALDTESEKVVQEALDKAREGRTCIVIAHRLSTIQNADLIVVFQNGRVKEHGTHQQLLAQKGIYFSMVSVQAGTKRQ

SMILES	selectivity ratio [1]	EC50 [2] [µM]	IC50 (MDR) [µM]	IC50 (L929) [µM]	IC50 [3] [µM]	Ratio (Homo sapiens [4])	Ratio (Homo sapiens [5])	MIC [6] [µM]	inhibition (INH) [6]
CCN(CCOCCOc1ccc(-c2cc(=O)c3ccccc3o2)cc1)CCOCCOc1ccc(-c2cc(=O)c3ccccc3o2)cc1	34.5	0.2	17.3	6.9	10.3	26.9	95.7		
COc1ccc(CCN(C)CCCC(C#N)(c2ccc(OC)c(OC)c2)C(C)C)cc1OC (stereo not given)								8 (≈ 3.64 µg/mL)	Dose-dependent effect
CCOC(=O)CCN(CCOCCOc1ccc(-c2cc(=O)c3ccccc3o2)cc1)CCOCCOc1ccc(-c2cc(=O)c3ccccc3o2)cc1			17.7	18.1	13.5	5.3	43.7		
O=C1c2ccccc2C(=O)N1CCN(CCOCCOc1ccc(-c2cc(=O)c3ccccc3o2)cc1)CCOCCOc1ccc(-c2cc(=O)c3ccccc3o2)cc1			4.9	17	8.6	9.6	118		
Cc1ccc2oc(-c3ccc(OCCOCCNCCOCCOc4ccc(-c5cc(=O)c6cc(C)ccc6o5)cc4)cc3)cc(=O)c2c1			7	6	7.5	13.9	139		
O=c1cc(-c2ccc(OCCOCCN(CCOCCOc3ccc(-c4cc(=O)c5ccccc5o4)cc3)Cc3ccncc3)cc2)oc2ccccc12			> 100	26.4	> 100	6.9	27.8		
CC(C)(C)OC(=O)N(CCOCCOc1ccc(-c2cc(=O)c3ccccc3o2)cc1)CCOCCOc1ccc(-c2cc(=O)c3ccccc3o2)cc1	34.7	0.32	6.2	11.1	8	11.1	69.6		
COc1cc(-c2cc(=O)c3ccccc3o2)ccc1OCCOCCN(CCOCCOc1ccc(-c2cc(=O)c3ccccc3o2)cc1OC)C(=O)OC(C)(C)C			6.9	33.3	8.3	8.7	16.8		
CS(=O)(=O)N(CCOCCOc1ccc(-c2cc(=O)c3ccccc3o2)cc1)CCOCCOc1ccc(-c2cc(=O)c3ccccc3o2)cc1			42.6	13.4	27.5	12.8	20.1		
O=c1cc(-c2ccc(OCCOCCN(CCOCCOc3ccc(-c4cc(=O)c5ccccc5o4)cc3)Cc3cccc(F)c3)cc2)oc2ccccc12	> 337	0.258	> 100	> 87	> 100	36.5	118		
O=c1cc(-c2ccc(OCCOCCN(CCOCCOc3ccc(-c4cc(=O)c5ccccc5o4)cc3)Cc3ccc([N+](=O)[O-])cc3)cc2)oc2ccccc12	466	0.189	> 90	88	86.8	43.7	128		
Cc1ccc(S(=O)(=O)N(CCOCCOc2ccc(-c3cc(=O)c4ccccc4o3)cc2)CCOCCOc2ccc(-c3cc(=O)c4ccccc4o3)cc2)cc1			> 100	> 100	> 100	5.8	21.6		
O=c1cc(-c2ccc(OCCOCCN(CCOCCOc3ccc(-c4cc(=O)c5ccccc5o4)cc3)Cc3ccc(C(F)(F)F)cc3)cc2)oc2ccccc12	218	0.15	> 100	32.7	> 100	37.3	90.1		
O=c1cc(-c2ccc(OCCOCCN(CCOCCOc3ccc(-c4cc(=O)c5ccccc5o4)cc3)Cc3cc(F)c(F)c(F)c3)cc2)oc2ccccc12			> 100	> 100	> 75	3.3	80.6		
O=c1cc(-c2ccc(OCCOCCNCCOCCOc3ccc(-c4cc(=O)c5ccccc5o4)cc3)cc2)oc2ccccc12	19.3	0.305	2.4	5.9	3.3	72.9	139		
COC(=O)c1ccc(CN(CCOCCOc2ccc(-c3cc(=O)c4ccccc4o3)cc2)CCOCCOc2ccc(-c3cc(=O)c4ccccc4o3)cc2)cc1			64.8	11.4	33.3	2.1	18.9		
COc1cccc2oc(-c3ccc(OCCOCCN(CCOCCOc4ccc(-c5cc(=O)c6c(OC)cccc6o5)cc4)C(=O)OC(C)(C)C)cc3)cc(=O)c12			5.4	5.5	4.6	14.9	109		
O=c1cc(-c2ccc(OCCOCCN(CCCc3ccccc3)CCOCCOc3ccc(-c4cc(=O)c5ccccc5o4)cc3)cc2)oc2ccccc12	38	0.25	> 100	9.5	> 100	12.5	56.7		
O=c1cc(-c2ccc(OCCOCCN(CCOCCOc3ccc(-c4cc(=O)c5ccccc5o4)cc3)Cc3ccccn3)cc2)oc2ccccc12			29.7	10	10	15.8	95.7		
O=C(c1ccccc1)N(CCOCCOc1ccc(-c2cc(=O)c3ccccc3o2)cc1)CCOCCOc1ccc(-c2cc(=O)c3ccccc3o2)cc1			> 100	95	> 100	7.5	42.5		
O=c1cc(-c2ccc(OCCOCCN(CCOCCOc3ccc(-c4cc(=O)c5ccccc5o4)cc3)Cc3ccccc3F)cc2)oc2ccccc12	> 559	0.179	> 100	> 100	> 100	43.7	102		
O=c1cc(-c2ccc(OCCOCCN(CCOCCOc3ccc(-c4cc(=O)c5ccccc5o4)cc3)Cc3ccc(F)cc3)cc2)oc2ccccc12	77.3	0.255	> 83	19.7	> 100	31.2	109		

— ChEMBL document CHEMBL2203168, “Amine linked flavonoid dimers as modulators for P-glycoprotein-based multidrug resistance: structure-activity relationship and mechanism of modulation” (J Med Chem, 2012)
